Screening data (PubChem)
Only some compounds are listed: those with a hit (about 5.8% of all), similar ones and a draw of the others.
Pf Dd2 growth: inhibitors of Plasmodium falciparum Dd2 growth | P. falciparum Dd2 growth, SYBR Green, 72 h; stronger effect = lower value | activity change, % at 10 µM | 2.3% of 94,000 active; in the data active means activity change below about -80%; inconclusive means no clear call, values can overlap the other calls
IDH1 R132H inh: blocks human IDH1 R132H reductase activity; 0.18% of 70,000 active; O75874; diaphorase/resazurin fluorescence, 60 min; inhibition, % at 10 µM; in the data active means inhibition above about 34%; inconclusive means no clear call, values can overlap the other calls; inactive means below about 11%
Target sequence (O75874 whole entry R132H): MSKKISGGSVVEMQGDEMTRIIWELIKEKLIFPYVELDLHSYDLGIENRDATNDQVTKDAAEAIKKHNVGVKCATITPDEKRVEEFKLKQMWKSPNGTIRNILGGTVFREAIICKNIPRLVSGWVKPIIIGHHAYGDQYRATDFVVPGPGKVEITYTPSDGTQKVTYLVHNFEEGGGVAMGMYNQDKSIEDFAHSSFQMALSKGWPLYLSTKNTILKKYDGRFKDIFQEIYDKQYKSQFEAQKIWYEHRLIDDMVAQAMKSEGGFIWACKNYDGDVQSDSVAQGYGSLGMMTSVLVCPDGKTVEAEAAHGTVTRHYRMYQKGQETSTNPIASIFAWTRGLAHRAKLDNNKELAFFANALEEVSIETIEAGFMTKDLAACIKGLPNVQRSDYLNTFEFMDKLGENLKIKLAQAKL
Tcruzi prolif: T. cruzi proliferation inhibition. inhibition, % at 8.34 µM. 5.9% of 77,000 active. T. cruzi beta-gal in NIH3T3, GalScreen luminescence, 90 h. AID 624255;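 active means mean inhibition above about 93%, with at least 55% of replicates each passing it, limit read from the data, passing the limit was not always enough; inconclusive means only one of those two conditions holds; inactive means neither condition holds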
GASC1 inh: blocks human GASC-1 (KDM4C) demethylase activity; GST-KDM4C 2-372, H3K9me3 peptide, LANCE TR-FRET; inhibition, % at 12.5 µM; 0.15% of 96,000 active; AID 720574;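 active means mean replicate inhibition above about 25%, with at least 55% of replicates also reaching it, limit read from the data, passing the limit was not always enough; inconclusive means only one of those two conditions met; inactive means neither condition met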
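System – N-terminal GST-fused human GASC-1 (KDM4C) fragment, residues 2-372 · Input – enzyme final amount 10 nM · Technique – LANCE TR-FRET, Eu antibody, ULight-streptavidin, EDTA, ex 340 nm, em 618/671 nm · Medium – HEPES buffer, pH 7.5, plus ascorbate · Incubation – enzyme reaction 30 min, then detection 60 min, both room temperature · Reagent – H3K9me3 peptide with Fe(II)/2OG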
A number is an active result.

How did C[C@H]1CN([C@@H](C)CO)C(=O)c2cc(NC(=O)C3CC3)ccc2O[C@H]1CN(C)Cc1ccc(C(=O)Nc2ccccc2N)cc1 do in these assays?
Pf Dd2 growth: inactive; IDH1 R132H inh: inactive; GASC1 inh: inactive

Results for O=C(C[C@H]1CC[C@@H](NS(=O)(=O)c2ccc(F)cc2)[C@@H](CO)O1)N1CCc2ccccc2C1 ?
Pf Dd2 growth: inactive; IDH1 R132H inh: inactive; Tcruzi prolif: inactive; GASC1 inh: inactive

Results for COc1ccccc1CN1C[C@@H](C)[C@H](OC)CN(C)C(=O)c2ccc(NC(=O)Nc3ccccc3OC)cc2OC[C@H]1C ?
Pf Dd2 growth: -90; IDH1 R132H inh: inactive; Tcruzi prolif: inactive; GASC1 inh: inactive

What do the screens show for `CCCC#Cc1ccc2c(c1)O[C@H](CN(C)CC1CCOCC1)[C@@H](C)CN([C@@H](C)CO)S2(=O)=O`?
Pf Dd2 growth: inactive; IDH1 R132H inh: inactive; GASC1 inh: inactive

What do the screens show for `Cc1noc(C)c1NC(=O)Nc1ccc2c(c1)C(=O)N([C@@H](C)CO)C[C@@H](C)[C@H](CN(C)S(=O)(=O)c1ccccc1)OCCCC[C@H](C)O2`?
Pf Dd2 growth: inactive; Tcruzi prolif: inactive; GASC1 inh: inactive

Results for O=C(c1ccc(F)cc1)N1[C@H](CO)[C@H]2c3ccccc3NC[C@H]21 ?
Pf Dd2 growth: inactive; Tcruzi prolif: inactive; GASC1 inh: inactive

Results for COc1ccccc1NC(=O)N(C)C[C@@H]1Oc2ncc(C#CC(C)C)cc2C(=O)N([C@@H](C)CO)C[C@H]1C ?
Pf Dd2 growth: -82; IDH1 R132H inh: inactive; Tcruzi prolif: inactive; GASC1 inh: inactive

What do the screens show for `C[C@H](CO)N1C[C@H](C)[C@H](CN(C)Cc2ccccc2)OCc2ccccc2-c2c(n(C)c3ccccc23)C1=O`?
Pf Dd2 growth: inactive; GASC1 inh: inactive

How did C[C@@H]1CCCCO[C@@H](CN(C)Cc2ccc3c(c2)OCO3)[C@@H](C)CN([C@H](C)CO)C(=O)c2cc(NC(=O)CCCCCC(=O)Nc3ccccc3N)ccc2O1 do in these assays?
Pf Dd2 growth: -85; IDH1 R132H inh: inactive; GASC1 inh: inactive

What do the screens show for `COc1ccc(NC(=O)N2CC(=O)N3[C@@H](CO)[C@H](c4ccc(C#CCC5CCCC5)cc4)[C@@H]3C2)cc1`?
Pf Dd2 growth: -90; GASC1 inh: inactive

What do the screens show for `Cc1nc(N2[C@H](CO)[C@H](c3ccccc3)[C@H]2CNCC2CCCC2)sc1C`?
Pf Dd2 growth: -90; GASC1 inh: inactive

What do the screens show for `COc1ccc(NC(=O)N(C)C[C@@H]2Oc3ccc(NC(=O)c4ccncc4)cc3C(=O)N([C@H](C)CO)C[C@@H]2C)cc1`?
Pf Dd2 growth: inactive; Tcruzi prolif: inactive; GASC1 inh: inactive

How did C[C@@H]1CCCCO[C@H](CN(C)Cc2ccc(C(F)(F)F)cc2)[C@@H](C)CN([C@@H](C)CO)C(=O)c2cc(NC(=O)Nc3ccc4c(c3)OCO4)ccc2O1 do in these assays?
Pf Dd2 growth: -81; Tcruzi prolif: inactive; GASC1 inh: inactive

Results for COc1ccc2c3c(n(C)c2c1)[C@H](CO)N(CC1CC1)CC31CCN(Cc2ccc(F)cc2)CC1 ?
Pf Dd2 growth: -85.2; GASC1 inh: inactive

How did COc1ccc(S(=O)(=O)Nc2ccc3c(c2)C(=O)N([C@@H](C)CO)C[C@@H](C)[C@@H](CN(C)S(=O)(=O)c2ccc(F)cc2)OCCCC[C@H](C)O3)cc1 do in these assays?
Pf Dd2 growth: inactive; Tcruzi prolif: inactive; GASC1 inh: inactive

What do the screens show for `COc1ccc(NC(=O)N(C)C[C@@H]2OCCCC[C@H](C)Oc3ccc(NC(=O)Nc4ccc(C(F)(F)F)cc4)cc3C(=O)N([C@@H](C)CO)C[C@@H]2C)cc1`?
Pf Dd2 growth: inactive; IDH1 R132H inh: inactive; Tcruzi prolif: 120; GASC1 inh: inactive

What do the screens show for `C[C@@H]1CN([C@H](C)CO)C(=O)c2cccc(NC(=O)Nc3ccc(F)cc3)c2O[C@@H]1CN(C)Cc1ccc(C(=O)Nc2ccccc2N)cc1`?
Pf Dd2 growth: -89; GASC1 inh: inactive

What do the screens show for `C[C@@H]1CN([C@@H](C)CO)C(=O)c2cccc(NS(=O)(=O)c3ccc(Cl)cc3)c2O[C@@H]1CN(C)S(C)(=O)=O`?
Pf Dd2 growth: inactive; IDH1 R132H inh: inactive; Tcruzi prolif: inactive; GASC1 inh: inactive

Results for COc1ccc2c3c([nH]c2c1)[C@H](CO)N(C(=O)Nc1ccc(F)cc1)CC31CCN(S(=O)(=O)c2ccc(C)cc2)CC1 ?
Pf Dd2 growth: -82.3; GASC1 inh: inactive

How did O=C(O)C[C@@H]1C[C@@H]2c3cc(NC(=O)Nc4ccc(C(F)(F)F)cc4)ccc3O[C@@H]2[C@@H](CO)O1 do in these assays?
Pf Dd2 growth: inactive; IDH1 R132H inh: 50.4; Tcruzi prolif: inactive; GASC1 inh: 33.9

What do the screens show for `C[C@H]1CN([C@@H](C)CO)S(=O)(=O)c2ccc(-c3ccncc3)cc2O[C@H]1CN(C)Cc1ccccc1`?
Pf Dd2 growth: inactive; IDH1 R132H inh: inactive; Tcruzi prolif: inactive; GASC1 inh: inactive

What do the screens show for `C/C=C/c1ccc2c(c1)O[C@@H](CN(C)Cc1ccccc1F)[C@@H](C)CN([C@@H](C)CO)S2(=O)=O`?
Pf Dd2 growth: inactive; IDH1 R132H inh: inactive; Tcruzi prolif: inactive; GASC1 inh: inactive

How did COc1ccc(S(=O)(=O)N(C)C[C@@H]2Oc3c(NC(=O)CCCCCC(=O)Nc4ccccc4N)cccc3C(=O)N([C@@H](C)CO)C[C@H]2C)cc1 do in these assays?
Pf Dd2 growth: -83; IDH1 R132H inh: inactive; GASC1 inh: inactive

What do the screens show for `C[C@@H]1CCCCO[C@@H](CN(C)C(=O)Nc2ccc(F)cc2)[C@@H](C)CN([C@@H](C)CO)C(=O)c2cc(NC(=O)Nc3cccc4ccccc34)ccc2O1`?
Pf Dd2 growth: inactive; Tcruzi prolif: inactive; GASC1 inh: inactive

What do the screens show for `CC(C)CC#Cc1ccc2c(c1)O[C@H](CN(C)C(=O)Cc1cccnc1)[C@H](C)CN([C@H](C)CO)S2(=O)=O`?
Pf Dd2 growth: inactive; IDH1 R132H inh: 51.8; GASC1 inh: inactive

How did COc1ccc2c3c([nH]c2c1)[C@H](CO)N(C(=O)Nc1ccc(F)cc1)CC31CCN(S(=O)(=O)c2cccc(C)c2)CC1 do in these assays?
Pf Dd2 growth: -82.6; GASC1 inh: inactive

How did C[C@H]1CN([C@@H](C)CO)C(=O)c2cc(NC(=O)Nc3ccc(C(F)(F)F)cc3)ccc2O[C@@H]1CN(C)CC1CCCCC1 do in these assays?
Pf Dd2 growth: inactive; IDH1 R132H inh: inactive; Tcruzi prolif: inactive; GASC1 inh: inactive

What do the screens show for `COc1ccc2c3c(n(C)c2c1)[C@H](CO)N(C(=O)Nc1ccc(F)cc1)CC31CCN(C(=O)NC(C)C)CC1`?
Pf Dd2 growth: inactive; GASC1 inh: inactive

What do the screens show for `COc1ccc(C#Cc2ccc([C@H]3[C@H](CO)N4CCCCN(C(=O)Nc5ccccc5F)C[C@@H]34)cc2)cc1`?
Pf Dd2 growth: inactive; Tcruzi prolif: inactive; GASC1 inh: inactive

What do the screens show for `C[C@H]1CCCCO[C@H](CN(C)C(=O)Nc2cccc3ccccc23)[C@@H](C)CN([C@@H](C)CO)C(=O)c2cc(NC(=O)C3CCCCC3)ccc2O1`?
Pf Dd2 growth: -85.6; IDH1 R132H inh: inactive; Tcruzi prolif: inactive; GASC1 inh: inactive

How did COc1cccc(-c2ccc3c(c2)[C@H]2[C@H](CCN2C(=O)C2CCCCC2)[C@@H](CO)N3)c1 do in these assays?
Pf Dd2 growth: -87.9; GASC1 inh: inactive
